Reference: ChEMBL document CHEMBL3872265, “Structure-activity relationship of the inhibitory effects of flavonoids on nitric oxide production in RAW264.7 cells” (Bioorg Med Chem, 2017)

Experiments:
RAW264.7 [1] = test: Inhibition of LPS/INF-gamma-stimulated nitric oxide production in mouse RAW264.7 cells measured after 16 hrs; format: functional, cell-based; conditions: RAW264.7, 16 h
Procedure, shortened: (§1)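 RAW264.7 murine macrophages were co-stimulated with LPS (100 ng/mL) plus IFN-γ (0.33 ng/mL) in the presence of test compound. Nitrite released into the medium was quantified by the Griess method as a measure of NO. Cell viability was read in parallel with AlamarBlue reagent.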

Peritoneal macrophage = test: Inhibition of LPS-stimulated nitric oxide production in ddy mouse peritoneal macrophages measured after 20 hrs by Greiss method; format: functional
[2] = Cytotoxicity against LPS-stimulated mouse RAW264.7 cells assessed as cell viability at 100 uM by alamar blue assay relative to control; format: toxicity; conditions: LPS-stimulated RAW264.7 cells, read-out: Activity
Procedure, shortened: (§2)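 This variant stimulated RAW264.7 murine macrophages with LPS alone, without IFN-γ, in the presence of test compound. Released nitrite was measured by the Griess method to quantify NO production. Cell viability was assessed with AlamarBlue reagent.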

RAW264.7 [3] = test: Inhibition of LPS-stimulated nitric oxide production in mouse RAW264.7 cells by Greiss method; format: functional, cell-based; procedure, shortened: as §2
RAW264.7 [4] = test: Inhibition of LPS/INF-gamma-stimulated nitric oxide production in mouse RAW264.7 cells by Greiss method; format: functional, cell-based; procedure, shortened: as §1
[5] = Cytotoxicity against LPS/INF-gamma-stimulated mouse RAW264.7 cells assessed as cell viability at 100 uM by alamar blue assay relative to control; format: toxicity; conditions: LPS/INF-gamma-stimulated RAW264.7 cells, read-out: Activity; procedure, shortened: as §1

| IC50 (RAW264.7 [1]) | IC50 (Peritoneal macrophage) | SMILES | further results |
| --- | --- | --- | --- |
| 12 µM | – | O=C1C[C@@H](c2cc(O)cc(O)c2)Oc2cc(O)cc(O)c21 | – |
| – | 14 µM | O=c1cc(-c2ccc(O)cc2)oc2cc(O)ccc12 | – |
| – | 26 µM | O=c1cc(-c2ccc(O)c(O)c2)oc2cc(O)ccc12 | – |
| > 100 µM | – | COc1c(O)cc([C@H]2Oc3cc(O)ccc3C(=O)[C@@H]2O)cc1O | – |
| > 100 µM | – | O=C1C[C@@H](c2cc(O)c(O)c(O)c2)Oc2cc(O)ccc21 | – |
| – | – | COc1cc(-c2cc(=O)c3c(O)cc(O)cc3o2)cc(O)c1OC | viability at 100 µM [2]: 106%; IC50 (RAW264.7 [3]): 6.9 µM; IC50 (RAW264.7 [4]): 18.2 µM; viability at 100 µM [5]: 96% |
| 14 µM | – | COc1c(O)cc(-c2oc3cc(O)ccc3c(=O)c2O)cc1O | – |
| 63 µM | – | COc1cc(-c2oc3cc(O)ccc3c(=O)c2O)cc(OC)c1O | – |
| – | – | COc1c(O)cc(-c2cc(=O)c3c(O)cc(O)cc3o2)cc1O | viability at 100 µM [2]: 112%; IC50 (RAW264.7 [3]): 37 µM; IC50 (RAW264.7 [4]): 59.3 µM; viability at 100 µM [5]: 119% |
| > 100 µM | – | COc1cc([C@H]2Oc3cc(O)ccc3C(=O)[C@@H]2O)cc(OC)c1O | – |
| > 100 µM | – | O=C1c2ccc(O)cc2O[C@H](c2cc(O)c(O)c(O)c2)[C@H]1O | – |
| – | – | COc1ccc(-c2cc(=O)c3c(O)cc(O)cc3o2)cc1OC | viability at 100 µM [2]: 112%; IC50 (RAW264.7 [3]): 5 µM; IC50 (RAW264.7 [4]): 17 µM; viability at 100 µM [5]: 109% |
| – | – | COc1ccc(-c2cc(=O)c3c(O)cc(O)cc3o2)cc1 [ACACETIN] | viability at 100 µM [2]: 99%; IC50 (RAW264.7 [3]): 27.7 µM; IC50 (RAW264.7 [4]): 53.7 µM; viability at 100 µM [5]: 115% |
| 14 µM | 7.7 µM | O=c1cc(-c2ccc(O)cc2)oc2cc(O)cc(O)c12 [APIGENIN] | – |
| > 100 µM | – | O=C1c2c(O)cc(O)cc2O[C@H](c2ccc(O)cc2)[C@H]1O [DIHYDROKAEMPFEROL] | – |
| – | 8.9 µM | COc1ccc(-c2cc(=O)c3c(O)cc(O)cc3o2)cc1O [DIOSMETIN] | IC50 (RAW264.7 [3]): 16.7 µM; IC50 (RAW264.7 [4]): 32.2 µM |
| – | > 100 µM | O=C1C[C@@H](c2ccc(O)c(O)c2)Oc2cc(O)cc(O)c21 [ERIODICTYOL] | – |
| 15 µM | 29 µM | O=c1c(O)c(-c2ccc(O)cc2)oc2cc(O)cc(O)c12 [KAEMPFEROL] | viability at 100 µM [2]: 141%; IC50 (RAW264.7 [3]): 13.4 µM; IC50 (RAW264.7 [4]): 17 µM; viability at 100 µM [5]: 138% |
| – | 85 µM | O=C1C[C@@H](c2ccc(O)cc2)Oc2cc(O)ccc21 [LIQUIRTIGENIN] | – |
| – | 84 µM | COc1c(O)cc(-c2oc3cc(O)cc(O)c3c(=O)c2O)cc1O [MEARNSETIN] | – |
| – | 99 µM | O=c1c(O)c(-c2cc(O)c(O)c(O)c2)oc2cc(O)cc(O)c12 [MYRICETIN] | – |
| 42 µM | – | O=c1c(O)c(-c2cc(O)c(O)c(O)c2)oc2cc(O)ccc12 [ROBINETIN] | – |
| – | 25 µM | COc1ccc(-c2oc3cc(O)cc(O)c3c(=O)c2O)cc1O [TAMARIXETIN] | – |

| SMILES | IC50 (RAW264.7 [1]) | IC50 (Peritoneal macrophage) | further results |
| --- | --- | --- | --- |
| O=c1cc(-c2ccc(O)c(O)c2)oc2cc(O)cc(O)c12 [LUTEOLIN] | – | 20 µM | – |
| O=C1C[C@@H](c2ccc(O)cc2)Oc2cc(O)cc(O)c21 [NARINGENIN] | 60 µM | – | – |
| O=c1c(O)c(-c2ccc(O)c(O)c2)oc2cc(O)cc(O)c12 [QUERCETIN] | – | 36 µM | – |
| COc1cc(-c2cc(=O)c3c(O)cc(O)cc3o2)cc(OC)c1O [TRICIN] | 8 µM | – | – |
